Test results published in paper PMC11303814 (Nature Communications, 2024).
Numbering of substitutions follows the chain as printed. “Also recorded” adds a separate entry of the source.

What was measured:
Assay type in all cases: cell-based
rP2X7-R125A/I214A = biological target: T1, rP2X7-R125A/I214A (Rattus norvegicus, UniProt Q64663, I214A/R125A); assay: TEVC dose response; conditions: read-out: EC50 (apparent affinity), mean ± SD, triplicate
T1 sequence (Q64663 1-595 R125A/I214A): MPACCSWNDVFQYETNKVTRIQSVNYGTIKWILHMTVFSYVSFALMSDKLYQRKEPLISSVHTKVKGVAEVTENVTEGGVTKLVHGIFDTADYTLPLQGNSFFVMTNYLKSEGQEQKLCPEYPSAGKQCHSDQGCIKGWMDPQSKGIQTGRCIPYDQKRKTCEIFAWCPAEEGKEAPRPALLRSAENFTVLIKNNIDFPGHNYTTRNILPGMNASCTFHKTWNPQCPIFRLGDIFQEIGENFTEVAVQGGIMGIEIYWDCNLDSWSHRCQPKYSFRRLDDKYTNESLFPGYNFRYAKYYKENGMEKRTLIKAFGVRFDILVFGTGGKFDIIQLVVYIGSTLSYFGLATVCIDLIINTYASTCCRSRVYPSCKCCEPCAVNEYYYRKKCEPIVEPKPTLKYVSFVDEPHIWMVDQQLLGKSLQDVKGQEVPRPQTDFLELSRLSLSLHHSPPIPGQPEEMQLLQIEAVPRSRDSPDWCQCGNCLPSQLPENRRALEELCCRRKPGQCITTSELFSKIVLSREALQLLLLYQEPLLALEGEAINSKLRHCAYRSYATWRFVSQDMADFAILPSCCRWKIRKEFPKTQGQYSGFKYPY
Summary of the method: (§1)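 TEVC was run on Xenopus oocytes ~20 h after injection of wild-type or mutant rP2X7 mRNA, in pH 7.4 HEPES buffer with 0.1 mM flufenamic acid. Receptors were facilitated at 100 µM before recording. Dilution series: ATP 1.5 mM–2 µM (7 points), BzATP 300–0.14 µM (8 points). Responses were normalized to the largest concentration, fitted by nonlinear regression for EC50, and averaged across triplicates (mean ± SD).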

wild-type rP2X7 = biological target: T2, wild-type rP2X7 (Rattus norvegicus, UniProt Q64663); assay: TEVC efficacy experiments, wild-type rP2X7 in oocytes; conditions: WT rP2X7, identical concentrations of ATP and BzATP
T2 sequence (Q64663 1-595): T1 sequence (Q64663 1-595 R125A/I214A) with A125R, A214I
Summary of the method: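 Oocytes expressing rP2X7 (~20 h after mRNA injection), TEVC in pH 7.4 HEPES/flufenamic acid buffer. Each oocyte first received 100 µM ATP as the normalization reference, then sequentially 50 µM ATP, 50 µM BzATP, 100 µM ATP and 100 µM BzATP, with buffer washout to baseline between applications. Normalized currents are from triplicates per concentration per construct; mean ± SD.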

rP2X7 K127A = biological target: T3, rP2X7 K127A (Rattus norvegicus, UniProt Q64663, K127A); assay: TEVC dose response; conditions: read-out: EC50 (apparent affinity), mean ± SD, triplicate
T3 sequence (Q64663 1-595 K127A): T1 sequence (Q64663 1-595 R125A/I214A) with A125R, K127A, A214I
Summary of the method: as §1

Molecule | EC50 (rP2X7-R125A/I214A) | efficacy (agonist character, current amplitude) (wild-type rP2X7) | EC50 (rP2X7 K127A)
Nc1ncnc2c1ncn2[C@@H]1O[C@H](COP(=O)(O)OP(=O)(O)OP(=O)(O)O)[C@@H](O)[C@H]1O [ATP] | 77 ± 10 µM | partial agonist | 22 ± 3 µM
BzATP | 14 ± 2 µM | full agonist; also recorded: greater inward current than ATP | 2.9 ± 0.4 µM
